Screens deposited in PubChem by Broad Institute.
Many of the other results were omitted from the sample, so hits are more common in it than they were.
GSK3 alpha inh: human GSK-3 alpha kinase inhibition. inhibition, % at 10 µM. ADP-Glo luminescence, 60 min. hit rate 0.1% among 320,000;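 active means more than half of replicates show inhibition above 20%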;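 further: GST-tagged GSK-3 alpha with peptide substrate and 25 µM ATP; 0% = DMSO neutral wells and 100% = GW8510 positive control wells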
GSK3B inh: human GSK3beta kinase inhibition. GST-GSK3beta kinase, ADP-Glo luminescence, 60 min; active compounds read low. activity score (negative = inhibition), % at 10 µM. hit rate 0.038% among 300,000. P49841. AID 2097;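 active means more than half of replicate wells score below -50%, meaning over 50% inhibition versus plate controls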;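 further: 0% = median DMSO wells and -100% = median GW8510 positive control wells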
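Test system: GST-tagged human GSK3beta kinase, cell-free; evaluation: activity score scaled between in-plate DMSO and GW8510 controls; measured by: ADP-Glo luminescence; incubation: 60 min reaction, RT; benchmarks: DMSO and 20 µM GW8510; reagent: peptide substrate plus 25 µM ATP (final); medium: Tris/MgCl2 kinase buffer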
STK33 inh: blocks human STK33 kinase activity. Q9BYT3. purified STK33, MBP phosphorylation, ADP-Glo luminescence. inhibition, % at 10 µM. hit rate 0.073% among 320,000;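 active means inhibition at or above 25%, using the most active replicate where run in duplicate; inactive means inhibition below 25%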
Target sequence (Q9BYT3 whole entry, looked up): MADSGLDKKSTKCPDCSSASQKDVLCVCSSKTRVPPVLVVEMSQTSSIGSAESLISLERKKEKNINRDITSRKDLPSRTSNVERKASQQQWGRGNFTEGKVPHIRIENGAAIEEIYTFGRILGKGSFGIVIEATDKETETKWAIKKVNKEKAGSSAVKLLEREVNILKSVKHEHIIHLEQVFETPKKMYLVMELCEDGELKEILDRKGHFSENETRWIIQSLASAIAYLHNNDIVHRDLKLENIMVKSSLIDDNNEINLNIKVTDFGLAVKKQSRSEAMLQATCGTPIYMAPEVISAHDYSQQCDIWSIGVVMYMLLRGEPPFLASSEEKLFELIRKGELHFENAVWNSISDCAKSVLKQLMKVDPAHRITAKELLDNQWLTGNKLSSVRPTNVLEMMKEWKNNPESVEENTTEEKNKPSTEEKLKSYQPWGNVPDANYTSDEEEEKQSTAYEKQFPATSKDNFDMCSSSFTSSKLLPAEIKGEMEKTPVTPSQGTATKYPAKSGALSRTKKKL
CDK5 p35 inh: CDK5/p35 (human) kinase inhibition; Recombinant CDK5/p35, ADP-Glo luminescence, 60 min; hit rate 0.01% among 330,000; inhibition, % at 10 µM; AID 488839; Q00535+Q15078;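 active means highest replicate inhibition of at least 50% and at least 75% of replicates reaching 50%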;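 further: plate controls were DMSO neutral control for no effect and GW8510 at 10 µM for full effect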
DYRK1A inh: inhibitors of rat Dyrk1A kinase; inhibition, % at 12.5 µM; hit rate 0.43% among 310,000; ADP-Glo luminescence, NFATc1 peptide; AID 504441; in the data active means inhibition above about 50%;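 further: plate controls were vehicle with enzyme for no effect and no enzyme for full effect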
ADP-Glo artifact: interferes with ADP-Glo luciferase readout without Dyrk1A; 1,300 tested, under 10 active; ADP-Glo luciferase artifact assay, no Dyrk1A, luminescence; AID 588348; AC50, µM (highest dose often 12 µM), inactives show at the highest dose activity change, negative = inhibition; shares compounds with DYRK1A inh;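 active means fitted half-maximal dose AC50 no more than ten times the top valid tested dose, with luminescence dropping as dose rises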
* = called active by the depositor.

For S=C(Nc1ccc(Cl)cc1)Nc1cccc2cnccc12 the results were GSK3 alpha inh 5, GSK3B inh -2, STK33 inh 6, CDK5 p35 inh 4 and DYRK1A inh 26.
`COc1ccc2c(Cl)c(C(=O)N/N=C/c3cccnc3)sc2c1` gave GSK3 alpha inh 13, GSK3B inh 5, STK33 inh 0, CDK5 p35 inh 1, DYRK1A inh 64* and ADP-Glo artifact 10%.
Screening CCn1c(SC(C)C(=O)Nc2nccs2)nnc1-c1ccncc1 (centres undefined) returned GSK3 alpha inh 1, GSK3B inh -10, STK33 inh 0, CDK5 p35 inh 1 and DYRK1A inh -3.
C=CCn1c(SCC(=O)Nc2ccc(Cl)cn2)nnc1C1CC1 was read as GSK3 alpha inh 32, GSK3B inh -2, STK33 inh 1, CDK5 p35 inh -2 and DYRK1A inh 9.
`CC1=CC(=O)C(C(C)=Nc2ccccc2[N+](=O)[O-])C(=O)O1` (centres undefined) gave CDK5 p35 inh 0 and DYRK1A inh 3.
COc1cc(CN2CCCC(C(=O)N3CCc4ccccc4C3)C2)cc(OC)c1OC (centres undefined) was read as GSK3 alpha inh 7, GSK3B inh -3, STK33 inh -2, CDK5 p35 inh 2 and DYRK1A inh 1.
`O=C(Nc1nccs1)c1csc2c1CCCC2` gave GSK3 alpha inh 6, GSK3B inh 1, STK33 inh 2, CDK5 p35 inh 1 and DYRK1A inh 17.
For Cc1ncc(CO)c(/C=N/Nc2ccc(C(F)(F)F)cn2)c1O the results were GSK3 alpha inh 5, GSK3B inh 1, STK33 inh 4, CDK5 p35 inh 3, DYRK1A inh 50* and ADP-Glo artifact 9%.
`O=c1c(O)c(-c2ccc(O)c(O)c2)oc2cc(O)ccc12` gave CDK5 p35 inh 49, DYRK1A inh 88* and ADP-Glo artifact 9%.
`O=C(O)c1cc2ccccc2c2cc(Br)ccc12` gave GSK3 alpha inh 3, GSK3B inh 2, STK33 inh -2, CDK5 p35 inh -1, DYRK1A inh 69* and ADP-Glo artifact 8%.
Screening N#C/C(=C\c1coc2ccc(O)cc2c1=O)C(=O)Nc1nc2ccccc2s1 returned GSK3 alpha inh -3, GSK3B inh 4, STK33 inh 0, CDK5 p35 inh -1 and DYRK1A inh 9.
`NC1=NC(=O)/C(=C\c2ccc(O)c([N+](=O)[O-])c2)S1` gave GSK3 alpha inh 13, GSK3B inh -7, STK33 inh 19, CDK5 p35 inh -1, DYRK1A inh 79* and ADP-Glo artifact 9%.
CCN(CC)c1c([N+](=O)[O-])c(=O)sc2ccccc12 was read as GSK3 alpha inh -4, GSK3B inh -1, STK33 inh 2, CDK5 p35 inh 1, DYRK1A inh 53* and ADP-Glo artifact 7%.
`C/C(=N/NC(=O)c1ccc(Br)s1)c1cccnc1` gave GSK3 alpha inh 9, GSK3B inh -6, STK33 inh 4, CDK5 p35 inh 4, DYRK1A inh 51* and ADP-Glo artifact 7%.
For COc1cc(C=C(C(C)=O)C(C)=O)ccc1O the results were GSK3 alpha inh -2, GSK3B inh -3, STK33 inh 1, CDK5 p35 inh 1 and DYRK1A inh 0.
Screening CCOC(=O)C1CCN(C(=O)COc2ccc(Br)cc2C)CC1 returned GSK3 alpha inh 3, GSK3B inh 1, STK33 inh -1, CDK5 p35 inh 0 and DYRK1A inh 3.
`C[C@@H]1O[C@@H](Oc2c(-c3ccc(O)c(O)c3)oc3cc(O)cc(O)c3c2=O)[C@H](O)[C@H](O)[C@H]1O` gave GSK3 alpha inh 37, STK33 inh 4, CDK5 p35 inh -1 and DYRK1A inh 12.
`CC(C)c1nnc(NC(=O)C2CCCN2C(=O)Nc2ccccc2[N+](=O)[O-])s1` (centres undefined) gave GSK3 alpha inh -1, GSK3B inh -4, STK33 inh -2, CDK5 p35 inh -7 and DYRK1A inh -10.
`Cc1cccc(C(=O)N2CCN=C2SCc2ccc([N+](=O)[O-])cc2)c1` gave GSK3 alpha inh -3, GSK3B inh -1, STK33 inh -1 and CDK5 p35 inh 1.
Cc1ccc(CSCC2Nc3ccc(C(=O)N4CCN(c5cccc(C)c5)C(C)C4)cc3NC2=O)cc1 (centres undefined) was read as GSK3 alpha inh 2, GSK3B inh -3 and STK33 inh 1.
Screening NC(=O)c1c(NC(=O)CN2C(=O)CCC2=O)sc2c1CCCCC2 returned GSK3 alpha inh 17, GSK3B inh -8, STK33 inh 0, CDK5 p35 inh 11 and DYRK1A inh 9.
`Cn1c(CC(=O)Nc2ccccc2F)nnc1SCC(=O)NC1=NCCS1` gave GSK3 alpha inh -1, GSK3B inh 0, STK33 inh 0, CDK5 p35 inh 1 and DYRK1A inh 17.
c1ccc2c(-c3nn[nH]n3)cccc2c1 was read as GSK3 alpha inh -5, GSK3B inh 3, STK33 inh -1 and DYRK1A inh -4.
For Cc1cccc(Nc2nc(N)c([N+](=O)[O-])c(N3CCC(C)CC3)n2)c1 the results were GSK3 alpha inh 2, GSK3B inh 0, STK33 inh 1, CDK5 p35 inh 2, DYRK1A inh 50* and ADP-Glo artifact 6%.
CS(=O)(=O)c1ccc2c(c1)sc1nc(=O)c(/C=C3/C=CC(=O)C(O)=C3)c(N)n12 was read as GSK3 alpha inh 8, GSK3B inh 0, STK33 inh 2, CDK5 p35 inh 0, DYRK1A inh 55* and ADP-Glo artifact 10%.
For COc1ccc(-c2csc(N=C(N)N)n2)cc1 the results were GSK3 alpha inh -1, GSK3B inh 2, STK33 inh 4, CDK5 p35 inh 0, DYRK1A inh 82* and ADP-Glo artifact 10%.
`CC(=O)Nc1nc2ccc(Br)cc2s1` gave GSK3 alpha inh 1, GSK3B inh -3, STK33 inh 10, CDK5 p35 inh 5, DYRK1A inh 71* and ADP-Glo artifact 6%.
Screening c1nc2sc3c(c2c2nnnn12)CCCC3 returned GSK3 alpha inh 12, GSK3B inh 1, STK33 inh 3, CDK5 p35 inh 2, DYRK1A inh 50* and ADP-Glo artifact 8%.
`CCCN(CCC)Cc1c(C(=O)N/N=C/C(C)=C\c2ccco2)nnn1-c1nonc1N` gave GSK3 alpha inh -3, GSK3B inh 1, STK33 inh 0, CDK5 p35 inh 1 and DYRK1A inh -1.
For COCCNC(=O)CN(C(=O)Cn1nnc2ccccc21)c1cc(C)cc(C)c1 the results were GSK3 alpha inh -3, GSK3B inh 4, STK33 inh -1, CDK5 p35 inh -1 and DYRK1A inh -5.
